G6PDH counter: inhibits Leuconostoc G6PDH, flagging false hits in G6PDH-based assays; inhibition, % at 5 µM; AID 1020; 200,000 compounds, 0.12% hits; Purified L. mesenteroides G6PDH, diaphorase/resazurin coupled fluorescence, 45 min; in the data active = inhibition above about 50%
HKDC1 inhibitor: blocks human hexokinase HKDC1 activity. AID 493160. inhibition, % at 20 µM. 340,000 compounds, 0.16% hits. recombinant HKDC1, G6PDH/diaphorase resazurin coupled fluorescence;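 active = inhibition above about 35% when tested at 20 µM, limit read from the data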
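Assay system: recombinant HKDC1 hexokinase; detection: coupled resazurin fluorescence, excitation 525 nm, emission 613 nm; benchmarks: DMSO-plus-enzyme-mix negative control, buffer-substituted positive control; compound dosing: single 20 µM dose; schedule: 90 min at room temperature in dark; also added: glucose plus 1 mM ATP as hexokinase substrates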
Diaphorase inh: counter-screen for diaphorase-based assays: diaphorase inhibitors and chemical oxidizers. diaphorase resazurin-to-resorufin fluorescence, NADH, 16 min; bacterial (C. kluyveri) enzyme, not human. AID 1217. inhibition, % at 20 µM. 190,000 compounds, 0.69% hits;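 active = primary screen inhibition at 20 µM above a set limit, cut at about 50% in these data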
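Benchmarks: positive control wells lacking NADH, neutral wells with DMSO only. System: bacterial diaphorase enzyme (C. kluyveri). Input: 0.14 U/mL diaphorase, enzyme working solution. Detection: resorufin fluorescence, excitation 544 nm, emission 590 nm. Times: 16-min room-temperature incubation before reading.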
p97 ATPase inh: blocks human p97 ATPase activity. recombinant p97 ATPase, Kinase-Glo ATP luminescence, 3 h. inhibition, % at 8 µM. 220,000 compounds, 0.42% hits. AID 1481; in the data active = inhibition above about 15%
UBC9 SUMO inh: inhibitors of human SUMOylation (UBC9). P63279. 290,000 compounds, 0.36% hits. inhibition, % at 35 µM. HTRF SUMOylation assay, SAE1/SAE2 + UBC9, in vitro; in the data active = inhibition above about 50%, passing the limit was not always enough; inconclusive = no clear call, values can overlap the other calls
A number is an active result. Sampled rows, rich in hits. Any-hit rate of the full collection: about 0.95%.

For COc1ccccc1C(=O)NC(=O)COC(=O)C1(C)CC1(Cl)Cl (centres undefined) the results were HKDC1 inhibitor inactive.
For Cc1noc(C)c1S(=O)(=O)Nc1ccc(C(C)C)cc1 the results were HKDC1 inhibitor inactive and UBC9 SUMO inh inactive.
For Cc1ccc2cc(C(c3nnnn3C(C)(C)C)N3CCCCCC3)c(=O)[nH]c2c1 (centres undefined) the results were G6PDH counter inactive, HKDC1 inhibitor inactive, Diaphorase inh 52, p97 ATPase inh inactive and UBC9 SUMO inh inactive.
Screening CCC[C@H]1COCCS(=O)(=O)N1Cc1ccc(Br)cc1 returned UBC9 SUMO inh inactive.
For O=C(CSc1n[nH]c(-c2cccnc2)n1)Nc1ccccc1[N+](=O)[O-] the results were HKDC1 inhibitor inactive and UBC9 SUMO inh inactive.
Screening Cc1ccc(C(=O)N2CCC3(CC2)Oc2ccc(F)cc2C(=O)C32CC(c3ccccc3)=NO2)s1 (centres undefined) returned HKDC1 inhibitor inactive and UBC9 SUMO inh inactive.
`CCNC(=O)NC(=O)CSc1ccc(S(=O)(=O)N2CCCCC2)cn1` gave HKDC1 inhibitor inactive.
For COC(=O)c1ccccc1NC(=O)CN1CCN(c2ccccn2)CC1 the results were G6PDH counter inactive, HKDC1 inhibitor inactive, p97 ATPase inh inactive and UBC9 SUMO inh inactive.
S=C(NCCN1CCOCC1)N/N=C/c1cccs1 was read as HKDC1 inhibitor inactive and UBC9 SUMO inh inactive.
`Cc1ccc(C)c(NC(=O)/C(C#N)=C/c2cn(CC(=O)NCc3ccco3)c3ccccc23)c1` gave G6PDH counter inactive, HKDC1 inhibitor inactive, Diaphorase inh inactive, p97 ATPase inh inactive and UBC9 SUMO inh 53.7.
N#CC1=C(N)OC2=C(C(=O)CCC2)C1c1cc2c(cc1Br)OCO2 (centres undefined) was read as HKDC1 inhibitor inactive and UBC9 SUMO inh inactive.
O=C(c1cc(COc2ccc(F)cc2Cl)on1)N1CCCCCC1 was read as HKDC1 inhibitor inactive and UBC9 SUMO inh inactive.
For CCC(NC(C)C)C(O)c1ccc(O)c(O)c1 (centres undefined) the results were G6PDH counter 63, HKDC1 inhibitor inactive, Diaphorase inh 59, p97 ATPase inh inactive and UBC9 SUMO inh inactive.
Screening O=C(N/N=C/c1ccc(O)c([N+](=O)[O-])c1)C1CC1(c1ccccc1)c1ccccc1 (centres undefined) returned G6PDH counter inactive, HKDC1 inhibitor inactive, Diaphorase inh 72, p97 ATPase inh inactive and UBC9 SUMO inh inactive.
COc1ccc2c(c1)-c1nc(N)sc1CC2 was read as G6PDH counter inactive, HKDC1 inhibitor inactive, Diaphorase inh 60.5, p97 ATPase inh inactive and UBC9 SUMO inh inactive.
c1ccc(C2=Nn3c(nnc3-c3ccco3)SC2)cc1 was read as G6PDH counter inactive, HKDC1 inhibitor inactive, Diaphorase inh 73, p97 ATPase inh inactive and UBC9 SUMO inh inactive.
CCOC(=O)c1c(C)n(-c2ccc(C)cc2)c2c(CC(C)=O)c(Br)c(OC)c(O)c12 was read as G6PDH counter inactive, HKDC1 inhibitor inactive, Diaphorase inh inactive, p97 ATPase inh inactive and UBC9 SUMO inh inactive.
CCOC(=O)C1=C(O)c2ccccc2C(=O)/C1=C\c1ccc(CC)cc1 was read as G6PDH counter inactive, HKDC1 inhibitor 59, Diaphorase inh inactive, p97 ATPase inh inactive and UBC9 SUMO inh inactive.
`CC(C)(C)c1ccc(NC(=O)c2ccc(=O)[nH]n2)cc1` gave HKDC1 inhibitor inactive and UBC9 SUMO inh inactive.
`O=C(NCCCN1CCOCC1)c1ccc2c(c1)N(Cc1cccc(Cl)c1)C(=O)CS2` gave HKDC1 inhibitor inactive and UBC9 SUMO inh inactive.
Screening Cc1ccnc(SCCn2c(N3CC(C)CC(C)C3)nc3c2c(=O)n(C)c(=O)n3C)n1 (centres undefined) returned G6PDH counter inactive, HKDC1 inhibitor inactive, Diaphorase inh 51, p97 ATPase inh inactive and UBC9 SUMO inh inactive.
CC1(C)CCC(=O)N2CC[C@H]3c4cc5ccccc5nc4C[C@@H]1[C@H]32 was read as HKDC1 inhibitor inactive.
Screening O=[N+]([O-])c1ccccc1C1Nc2cccc3cccc(c23)N1 returned G6PDH counter inactive, HKDC1 inhibitor inactive, Diaphorase inh 57, p97 ATPase inh inactive and UBC9 SUMO inh inactive.
Screening COc1ccc(C(=O)NCCOc2cccc(OC)c2)cc1 returned G6PDH counter inactive, HKDC1 inhibitor inactive, Diaphorase inh 67.5, p97 ATPase inh inactive and UBC9 SUMO inh inactive.
For Oc1c(CN2CCc3ccccc3C2)cc(Cl)c2cccnc12 the results were G6PDH counter inactive, HKDC1 inhibitor inactive, Diaphorase inh 67.7, p97 ATPase inh inactive and UBC9 SUMO inh inactive.
Screening CCOc1ccc(NC(=O)c2cc(C3CC3)nc3c2cnn3C(C)C)cc1OC returned HKDC1 inhibitor inactive.
For O=c1c2oc3ccccc3c2[nH]c(=S)n1-c1ccccc1 the results were G6PDH counter inactive, HKDC1 inhibitor inactive, Diaphorase inh 66, p97 ATPase inh inactive and UBC9 SUMO inh inactive.
`Cc1ccc2cccc(OC(=O)/C=C\c3ccccc3)c2n1` gave G6PDH counter 51, HKDC1 inhibitor inactive, Diaphorase inh inactive, p97 ATPase inh inactive and UBC9 SUMO inh inactive.
`Clc1ccc(N(CC2CO2)CC2CO2)cc1` (centres undefined) gave HKDC1 inhibitor inactive.
For Oc1ccc(/C=N/Nc2nc(N3CCCC3)nc(N3CCCC3)n2)cc1O the results were G6PDH counter inactive, HKDC1 inhibitor inactive, Diaphorase inh 72, p97 ATPase inh inactive and UBC9 SUMO inh inactive.
COC(=O)c1sccc1-n1cccc1C(=O)C(=O)N1CCOCC1 was read as G6PDH counter inactive, HKDC1 inhibitor inactive, Diaphorase inh inactive, p97 ATPase inh inactive and UBC9 SUMO inh inactive.
`Cc1cc(-c2n[nH]c(=S)n2/N=C/c2cc([N+](=O)[O-])ccc2Cl)n[nH]1` gave G6PDH counter inactive, HKDC1 inhibitor inactive, Diaphorase inh 50, p97 ATPase inh inactive and UBC9 SUMO inh inactive.
For Cc1c(C(=O)c2ccc(Cl)cc2[N+](=O)[O-])c2ccccn2c1CCC#N the results were G6PDH counter inactive, HKDC1 inhibitor inactive, Diaphorase inh 63.6, p97 ATPase inh inactive and UBC9 SUMO inh inactive.
Screening c1cc2c3c(cccc3c1)C(N1CCCCC1)=N2 returned G6PDH counter 52, HKDC1 inhibitor inactive, Diaphorase inh inactive, p97 ATPase inh inactive and UBC9 SUMO inh inactive.
COc1ccc(N2CCN(C(=O)Cn3c(=O)[nH]c4ccccc4c3=O)CC2)cc1 was read as G6PDH counter inactive, Diaphorase inh inactive, p97 ATPase inh inactive and UBC9 SUMO inh inactive.
For CC(/C=C/c1ccco1)=N\NC(=O)CNc1ccc2ccccc2c1 the results were G6PDH counter inactive, HKDC1 inhibitor inactive, Diaphorase inh 56.5, p97 ATPase inh inactive and UBC9 SUMO inh inactive.
For Oc1cccc(/C=N/Nc2cc(N3CCCC3)nc(N3CCCC3)n2)c1 the results were G6PDH counter inactive, HKDC1 inhibitor inactive, Diaphorase inh inactive, p97 ATPase inh inactive and UBC9 SUMO inh 93.
